Test results published in ChEMBL document CHEMBL1212779, “Ceftobiprole is superior to vancomycin, daptomycin, and linezolid for treatment of experimental endocarditis in rabbits caused by methicillin-resistant Staphylococcus aureus” (Antimicrob Agents Chemother, 2010).
≈ marks a conversion by molar mass, not a printed value.

Legend:
Staphylococcus aureus [1] = test: (§1) Antibacterial activity against methicillin-resistant Staphylococcus aureus COL infected New Zealand White rabbit aortic valve endocarditis model assessed as decrease in bacterial colony forming unit in kidney at 18 mg/kg, iv dosed every 24 hrs for 4 days (reference value: 4.4 +/- 1.0 log10CFU per gram tissue); format: functional
Staphylococcus aureus [2] = test: as §1, with “spleen” for “kidney”, “5.1” for “4.4”, “0.9” for “1.0”; format: functional
Staphylococcus aureus [3] = test: as §1, with “vegetation” for “kidney”, “8.4” for “4.4”, “0.7” for “1.0”; format: functional
Staphylococcus aureus [4] = test: as §1, with “at 25” for “at 18”, “mg/kg, im” for “mg/kg, iv”, “every 8” for “every 24”; format: functional; settings: route intramuscular
Staphylococcus aureus [5] = test: as §1, with “in spleen” for “in kidney”, “at 25” for “at 18”, “mg/kg, im” for “mg/kg, iv”, “every 8” for “every 24”, “value: 5.1” for “value: 4.4”, “+/- 0.9” for “+/- 1.0”; format: functional; settings: route intramuscular
Staphylococcus aureus [6] = test: as §1, with “in vegetation” for “in kidney”, “at 25” for “at 18”, “mg/kg, im” for “mg/kg, iv”, “every 8” for “every 24”, “value: 8.4” for “value: 4.4”, “+/- 0.7” for “+/- 1.0”; format: functional; settings: route intramuscular
Oryctolagus cuniculus [7] = test: Plasma concentration in Staphylococcus aureus COL infected New Zealand White rabbit aortic valve endocarditis model at 25 mg/kg, im dosed every 8 hrs for 4 days; format: ADME, organism-based; parameters: dose 25 mg/kg, route intramuscular; settings: in vivo
Summary of the method: (§2)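 Rabbits with catheter-induced aortic valve endocarditis received about 1.5 × 10^7 CFU COL iv in 1 ml 0.9% saline 48 h after catheter placement. Dosing started 16–18 h post-infection. Plasma was sampled 1 h post-dose from at least three rabbits per group and assayed by HPLC against plasma standard curves. Each value is the mean of two determinations; detection limit ≤0.5 μg/ml.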

Staphylococcus aureus [8] = test: as §1, with “in vegetation” for “in kidney”, “at 75” for “at 18”, “mg/kg, sc” for “mg/kg, iv”, “every 8” for “every 24”, “value: 8.4” for “value: 4.4”, “+/- 0.7” for “+/- 1.0”; format: functional; settings: route subcutaneous
Staphylococcus aureus [9] = test: as §1, with “in spleen” for “in kidney”, “at 75” for “at 18”, “mg/kg, sc” for “mg/kg, iv”, “every 8” for “every 24”, “value: 5.1” for “value: 4.4”, “+/- 0.9” for “+/- 1.0”; format: functional; settings: route subcutaneous
Staphylococcus aureus [10] = test: as §1, with “at 75” for “at 18”, “mg/kg, sc” for “mg/kg, iv”, “every 8” for “every 24”; format: functional; settings: route subcutaneous
Oryctolagus cuniculus [11] = test: Plasma concentration in Staphylococcus aureus COL infected New Zealand White rabbit aortic valve endocarditis model at 75 mg/kg, sc dosed every 8 hrs for 4 days; format: ADME, organism-based; parameters: dose 75 mg/kg, route subcutaneous; settings: in vivo; summary of the method: as §2
Staphylococcus aureus [12] = test: Antibacterial activity against methicillin-resistant Staphylococcus aureus COL; format: functional
Staphylococcus aureus [13] = test: as §1, with “spleen” for “kidney”, “30” for “18”, “12” for “24”, “5.1” for “4.4”, “0.9” for “1.0”; format: functional
Staphylococcus aureus [14] = test: as §1, with “vegetation” for “kidney”, “30” for “18”, “12” for “24”, “8.4” for “4.4”, “0.7” for “1.0”; format: functional
Staphylococcus aureus [15] = test: as §1, with “30” for “18”, “12” for “24”; format: functional
Oryctolagus cuniculus [16] = test: Plasma concentration in Staphylococcus aureus COL infected New Zealand White rabbit aortic valve endocarditis model at 30 mg/kg, iv dosed every 12 hrs for 4 days; format: ADME, organism-based; parameters: dose 30 mg/kg, route intravenous; settings: in vivo
Summary of the method: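 Plasma was drawn 1 h after dosing from at least 3 rabbits and assayed by HPLC. Each value averages two determinations, read from plasma standard curves. The detection limit was ≤0.5 μg/ml.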

[17] = Half life in Staphylococcus aureus COL infected New Zealand White rabbit aortic valve endocarditis model at 30 mg/kg, iv dosed every 12 hrs for 4 days; format: ADME, organism-based, Oryctolagus cuniculus; parameters: dose 30 mg/kg, route intravenous; settings: in vivo

With `CCCCCCCCCC(=O)N[C@@H](Cc1c[nH]c2ccccc12)C(=O)N[C@H](CC(N)=O)C(=O)N[C@@H](CC(=O)O)C(=O)N[C@@H]1C(=O)NCC(=O)N[C@@H](CCCN)C(=O)N[C@@H](CC(=O)O)C(=O)N[C@H](C)C(=O)N[C@@H](CC(=O)O)C(=O)NCC(=O)N[C@H](CO)C(=O)N[C@@H]([C@H](C)CC(=O)O)C(=O)N[C@@H](CC(=O)c2ccccc2N)C(=O)O[C@@H]1C` the log10CFU/g (Staphylococcus aureus [1]) was 2.6, the log10CFU/g (Staphylococcus aureus [2]) was 2.3 and the log10CFU/g (Staphylococcus aureus [3]) was 3.6.
`Nc1nc(/C(=N/O)C(=O)N[C@@H]2C(=O)N3C(C(=O)O)=C(/C=C4\CCN([C@@H]5CCNC5)C4=O)CS[C@H]23)ns1` [CEFTOBIPROLE] gave a log10CFU/g (Staphylococcus aureus [4]) of 1.7, a log10CFU/g (Staphylococcus aureus [5]) of 1.8 and a log10CFU/g (Staphylococcus aureus [6]) of 2.1. For the same molecule, the Cp (Oryctolagus cuniculus [7]) was 14400 ng/mL.
`CC(=O)NC[C@H]1CN(c2ccc(N3CCOCC3)c(F)c2)C(=O)O1` [LINEZOLID] showed a log10CFU/g (Staphylococcus aureus [8]) of 5.9, a log10CFU/g (Staphylococcus aureus [9]) of 2.9 and a log10CFU/g (Staphylococcus aureus [10]) of 2.5. It also gave a Cp (Oryctolagus cuniculus [11]) of 28200 ng/mL.
Work on `CCOc1ccc2ccccc2c1C(=O)N[C@@H]1C(=O)N2[C@@H]1SC(C)(C)[C@@H]2C(=O)O` [NAFCILLIN] yielded an MIC (Staphylococcus aureus [12]) of 256 µg/mL (≈ 618 µM).
`CN[C@H](CC(C)C)C(=O)N[C@H]1C(=O)N[C@@H](CC(N)=O)C(=O)N[C@H]2C(=O)N[C@H]3C(=O)N[C@H](C(=O)N[C@H](C(=O)O)c4cc(O)cc(O)c4-c4cc3ccc4O)[C@H](O)c3ccc(c(Cl)c3)Oc3cc2cc(c3O[C@@H]2O[C@H](CO)[C@@H](O)[C@H](O)[C@H]2O[C@H]2C[C@](C)(N)[C@H](O)[C@H](C)O2)Oc2ccc(cc2Cl)[C@H]1O` [VANCOMYCIN] showed a log10CFU/g (Staphylococcus aureus [13]) of 3.3, a log10CFU/g (Staphylococcus aureus [14]) of 5.9 and a log10CFU/g (Staphylococcus aureus [15]) of 3.1. For the same molecule, the Cp (Oryctolagus cuniculus [16]) was 34000 ng/mL and the half-life [17] was 1.33 h.
